Here are results for 22 molecules from ChEMBL document CHEMBL4385637, “2-Aryladenine derivatives as a potent scaffold for A1, A3 and dual A1/A3 adenosine receptor antagonists: Synthesis and structure-activity relationships” (Bioorg Med Chem, 2019).

Holding throughout (type): cell-based
Test [1] has as its target T1, Adenosine receptor A3 (Homo sapiens) (UniProt P0DMS8).
T1 sequence (whole entry): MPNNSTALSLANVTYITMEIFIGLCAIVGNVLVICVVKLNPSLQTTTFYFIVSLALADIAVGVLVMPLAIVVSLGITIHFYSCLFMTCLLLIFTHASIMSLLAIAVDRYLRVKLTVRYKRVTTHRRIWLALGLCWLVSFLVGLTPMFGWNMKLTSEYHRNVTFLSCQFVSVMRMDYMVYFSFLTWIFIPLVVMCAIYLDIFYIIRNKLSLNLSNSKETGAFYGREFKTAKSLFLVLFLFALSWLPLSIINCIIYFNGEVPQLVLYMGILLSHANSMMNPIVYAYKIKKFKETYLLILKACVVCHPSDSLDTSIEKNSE
Put plainly: Displacement of [3H]NECA from human A3 receptor expressed in HeLa-A3 cells at 10 uM incubated for 180 mins by scintillation counting method based radioligand competitive binding assay. In short, it runs like this:
(§1)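 Membranes of HeLa-A3 cells (90 μg protein) in 50 mM Tris-HCl, 1 mM EDTA, 5 mM MgCl2, 2 UI/mL adenosine deaminase, pH 7.4, with 30 nM [3H]NECA. Nonspecific: 100 μM (R)-PIA. 180 min at 25 °C, GF/B filtration, triplicates, scintillation counting. 10 μM single-point inhibition; >80% actives run at 6 concentrations (10 nM–100 μM), pKi via Cheng-Prusoff.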
A general note: In a radioligand displacement assay an active substance lowers the binding of a labelled ligand.

Test [2] concerns the target T2, Adenosine receptor A2b (Homo sapiens) (UniProt P29275).
T2 sequence (whole entry): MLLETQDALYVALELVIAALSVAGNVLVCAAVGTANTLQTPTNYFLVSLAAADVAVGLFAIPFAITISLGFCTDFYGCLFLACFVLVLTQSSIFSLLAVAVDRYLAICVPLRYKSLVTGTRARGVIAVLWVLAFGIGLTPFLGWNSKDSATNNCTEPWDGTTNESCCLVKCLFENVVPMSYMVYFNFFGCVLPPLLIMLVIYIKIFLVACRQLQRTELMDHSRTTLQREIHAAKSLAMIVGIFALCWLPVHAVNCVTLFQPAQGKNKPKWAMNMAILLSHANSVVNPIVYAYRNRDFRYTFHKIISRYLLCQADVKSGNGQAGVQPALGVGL
Briefly: Displacement of [3H]DPCPX from human A2B receptor expressed in HEK-293-A2B cells at 10 uM incubated for 30 mins by scintillation counting method based radioligand competitive binding assay. In short, it runs like this:
(§2)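 HEK-293-A2B membranes, 18 μg protein, in 50 mM Tris-HCl, 1 mM EDTA, 10 mM MgCl2, 0.1 mM benzamidine, 10 µg/mL bacitracin, 2 UI/mL adenosine deaminase, pH 6.5. Tracer 35 nM [3H]DPCPX; 400 μM NECA defines nonspecific binding. 25 °C for 30 min, GF/C filtration, duplicates. Single-point 10 μM screen, then 6-point curves (10 nM–100 μM), Cheng-Prusoff Ki.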

Test [3] addresses T3, Adenosine receptor A1 (Homo sapiens) (UniProt P30542).
T3 sequence (whole entry): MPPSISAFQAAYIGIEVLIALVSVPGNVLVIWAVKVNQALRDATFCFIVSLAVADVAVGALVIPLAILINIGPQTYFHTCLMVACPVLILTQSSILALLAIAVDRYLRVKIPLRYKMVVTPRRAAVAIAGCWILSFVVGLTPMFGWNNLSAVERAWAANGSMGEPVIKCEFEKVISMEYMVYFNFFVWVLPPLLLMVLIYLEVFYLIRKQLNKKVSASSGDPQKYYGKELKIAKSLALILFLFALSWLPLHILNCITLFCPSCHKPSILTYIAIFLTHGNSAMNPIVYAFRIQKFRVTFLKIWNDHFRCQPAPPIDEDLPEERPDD
Put plainly: Displacement of [3H]DPCPX from human A1 receptor expressed in CHO-A1 cells at 10 uM incubated for 60 mins by scintillation counting method based radioligand competitive binding assay. In short, it runs like this: (§3)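 CHO-A1 membranes, 15 μg protein, in 20 mM Hepes, 100 mM NaCl, 10 mM MgCl2, 2 UI/ml adenosine deaminase, pH 7.4. Radioligand 2 nM [3H]DPCPX; nonspecific binding with 10 μM (R)-PIA. Incubated 25 °C for 60 min, filtered, counted, in duplicate. Screen at 10 μM; compounds >80% inhibition tested at 6 concentrations (10 nM–100 μM), Ki by Cheng-Prusoff.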

Test [4] deals with T4, Adenosine receptor A2a (Homo sapiens, UniProt P29274). Put plainly: Displacement of [3H]ZM241385 from human A2A receptor expressed in HeLa-A2A cells at 10 uM incubated for 30 mins by scintillation counting method based radioligand competitive binding assay. In short, it runs like this: (§4)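 Uses HeLa-A2A membranes, 10 µg protein, buffer 50 mM Tris-HCl, 1 mM EDTA, 10 mM MgCl2, 2 UI/mL adenosine deaminase, pH 7.4. 3 nM [3H]ZM241385; nonspecific with 50 µM NECA. 30 min at 25 °C, GF/C filtration, duplicate wells. Screened at 10 μM; if >80% inhibition, 6 concentrations 10 nM–100 μM, Ki by Cheng-Prusoff.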
T4 sequence (P29274 whole entry): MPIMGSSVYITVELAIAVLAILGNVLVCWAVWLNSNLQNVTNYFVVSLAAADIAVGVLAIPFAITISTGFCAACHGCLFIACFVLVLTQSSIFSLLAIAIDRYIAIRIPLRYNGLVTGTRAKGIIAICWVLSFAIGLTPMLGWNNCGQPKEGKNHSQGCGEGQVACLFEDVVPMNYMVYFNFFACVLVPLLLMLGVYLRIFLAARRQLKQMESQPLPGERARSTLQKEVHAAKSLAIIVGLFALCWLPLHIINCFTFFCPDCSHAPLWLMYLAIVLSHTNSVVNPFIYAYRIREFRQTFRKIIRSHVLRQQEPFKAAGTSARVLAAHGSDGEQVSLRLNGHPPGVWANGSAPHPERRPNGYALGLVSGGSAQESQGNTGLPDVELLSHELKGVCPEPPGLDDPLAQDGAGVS

In test [5] the target is T5, Adenosine receptor A1 (Homo sapiens, UniProt P30542).
T5 sequence (P30542 whole entry): T3 sequence (whole entry)
Briefly: Displacement of [3H]DPCPX from human A1 receptor expressed in CHO-A1 cells incubated for 60 mins by scintillation counting method based radioligand competitive binding assay. Put shortly:
as §3

Test [6] concerns the target T6, Adenosine receptor A3 (Homo sapiens, UniProt P0DMS8).
T6 sequence (P0DMS8 whole entry): T1 sequence (whole entry)
Put plainly: Displacement of [3H]NECA from human A3 receptor expressed in HeLa-A3 cells incubated for 180 mins by scintillation counting method based radioligand competitive binding assay. In short, it runs like this:
as §1

Test [7] deals with T7, Adenosine receptor A2b (Homo sapiens, UniProt P29275).
T7 sequence (P29275 whole entry): T2 sequence (whole entry)
Briefly: Displacement of [3H]DPCPX from human A2B receptor expressed in HEK-293-A2B cells incubated for 30 mins by scintillation counting method based radioligand competitive binding assay. In short, it runs like this:
as §2

Test [8] has as its target T4, Adenosine receptor A2a. Briefly: Displacement of [3H]ZM241385 from human A2A receptor expressed in HeLa-A2A cells incubated for 30 mins by scintillation counting method based radioligand competitive binding assay. In short, it runs like this:
as §4

Take `CN1CCN(c2nc(-c3ccc(Cl)cc3)nc3[nH]cnc23)CC1`: the inhibition (in general, the percentage by which the read-out fell short of the control) is greater than 80% in test [1], 6.2% in test [2], greater than 80% in test [3] and 15.9% in test [4]. The values for the Ki in test [5] and in test [6] were 398 nM and 39.8 nM, respectively.

For the molecule `CN1CCN(c2nc(-c3ccc(Cl)c(Cl)c3)nc3c2ncn3C)CC1`, the inhibition in test [1] amounted to 35.3%; in test [2] it was 28.3%; in test [3] it was 65.2%; in test [4], 25%.

For the molecule `Clc1ccc(-c2nc(N3CCCCC3)c3nc[nH]c3n2)cc1Cl`, the inhibition in test [1] was greater than 80%; in test [2], 0.7%; in test [3] it was 24.1%; in test [4], 7%. The affinity in test [6] corresponds to a Ki of 79.4 nM.

For the molecule `Cn1cnc2c(N3CCCCC3)nc(-c3ccccc3O)nc21`, the inhibition in test [1] was 20%; in test [2], 30.2%; in test [3], 50.5%; in test [4] it was 74.8%.

`CN1CCN(c2nc(-c3ccc(O)cc3)nc3[nH]cnc23)CC1`: the inhibition in test [1] was 48%; in test [2], 53%; in test [3] it was greater than 80%; in test [4] it was 37%. The Ki (in general, a dissociation constant, usually derived from enzyme kinetics or from competition with a known ligand) in test [5] is 398 nM.

In the case of `Clc1ccc(Cl)c(-c2nc(N3CCCCC3)c3nc[nH]c3n2)c1`, the inhibition was greater than 80% in test [1], 12.1% in test [2], 1.4% in test [3] and 21% in test [4]. The molecule further showed a Ki in test [6] of 200 nM.

Consider `Clc1cccc(-c2nc(N3CCCCC3)c3nc[nH]c3n2)c1`, for which the inhibition is greater than 80% in test [1], greater than 80% in test [2], greater than 80% in test [3] and 43.5% in test [4]. Also, the Ki in test [7] is 1000 nM; in test [5] it was 50.1 nM; in test [6] it was 39.8 nM.

For `Cn1cnc2c(N3CCCCC3)nc(-c3cccc(Cl)c3)nc21`, the inhibition in test [1] was found to be 6.1%; in test [2], 24.2%; in test [3], 22.4%; in test [4], 17%.

With `Oc1ccc(-c2nc(N3CCCCC3)c3nc[nH]c3n2)cc1`, the inhibition in test [1], in test [2], in test [3] and in test [4] was greater than 80% in each case. Moreover, the inhibitory constant (Ki) in test [7] is 79.4 nM; in test [8] it was 100 nM; in test [5] it was 10 nM; in test [6] it was 39.8 nM.

Consider `CN1CCN(c2nc(-c3ccc(Cl)c(Cl)c3)nc3[nH]cnc23)CC1`, for which the inhibition is greater than 80% in test [1], 24.1% in test [2], greater than 80% in test [3] and 12% in test [4]. The Ki in test [5] is 631 nM; in test [6], 39.8 nM.

Regarding `CN1CCN(c2nc(-c3cccc(O)c3)nc3[nH]cnc23)CC1`, the inhibition in test [1] is greater than 80%; in test [2], 27%; in test [3] it was greater than 80%; in test [4], 1%. The Ki in test [5] was 158 nM; in test [6], 501 nM.

Turning to `Cn1cnc2c(N3CCCCC3)nc(-c3cc(Cl)ccc3Cl)nc21`, the inhibition is 5.4% in test [1], 31% in test [2], 13.2% in test [3] and 2.4% in test [4].

Take `Cn1cnc2c(N3CCCCC3)nc(-c3ccccc3Cl)nc21`: the inhibition was 2.1% in test [1], 32.7% in test [2], 35.2% in test [3] and 36.4% in test [4].

In the case of `CN1CCN(c2nc(-c3ccc(Cl)c(C(F)(F)F)c3)nc3[nH]cnc23)CC1`, the inhibition is greater than 80% in test [1], 25.1% in test [2], 52.4% in test [3] and 32% in test [4]. This molecule showed a Ki in test [6] of 794 nM.

Take `CN1CCN(c2nc(-c3cc(Cl)ccc3Cl)nc3[nH]cnc23)CC1`: the inhibition is greater than 80% in test [1], 13% in test [2], greater than 80% in test [3] and 9.1% in test [4]. The results for the Ki in test [5] and in test [6] were 2510 nM and 251 nM, respectively.

For the molecule `Cn1cnc2c(N3CCCCC3)nc(-c3cccc(O)c3)nc21`, the inhibition in test [1] stood at 49.1%; in test [2], 29.3%; in test [3], 78.5%; in test [4], 54.8%.

For `CN1CCN(c2ncnc3[nH]cnc23)CC1`, the inhibition was 26.9% in test [1], 14% in test [2], 9.2% in test [3] and 19.1% in test [4].

As to `CN1CCN(c2nc(-c3cccc(O)c3)nc3c2ncn3C)CC1`, the inhibition in test [1] came to 63.8%; in test [2] it was 47.8%; in test [3] it was 27.1%; in test [4], 4.2%.

Take `Cn1cnc2c(N3CCCCC3)nc(-c3cccc(O)c3O)nc21`: the inhibition turned out to be 33.7% in test [1], 26% in test [2], 17.2% in test [3] and 24.1% in test [4].

Take `CN1CCN(c2nc(-c3cccc(Cl)c3)nc3[nH]cnc23)CC1`: the inhibition in test [1] is greater than 80%; in test [2], 29.9%; in test [3] it was greater than 80%; in test [4], 52.7%. Also, the Ki is 79.4 nM in test [5] and 100 nM in test [6].

With `CN1CCN(c2nc(-c3ccccc3O)nc3c2ncn3C)CC1`, the inhibition in test [1] was 15.3%; in test [2], 36%; in test [3], greater than 80%; in test [4], 59.6%. This molecule also gave a Ki in test [5] of 631 nM.

For the molecule `CN1CCN(c2nc(-c3cccc(Cl)c3)nc3c2ncn3C)CC1`, the inhibition came to 38.3% in test [1], 19.2% in test [2], 45.7% in test [3] and 21% in test [4].
